According to ChEMBL document CHEMBL4689842, “EUbOPEN Chemogenomics Library wave 1” (2021):
Several values for one entry are separate records, joined by “and”; a condition that tells them apart may be missing. Equal values may be shown once.

Legend:
Format in all cases: toxicity, cell-based
[1] = test system: HEK-293T; assay: Multiplex assay against HEK293T; details: human, 10 µM, compound concentration 10 uM;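 for Population Tubulin-Different-Phenotype (%): share of the cells with healthy nuclei that show this phenotype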
Summary of the method: (§1)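 With compound added, live cells were imaged on a CQ1 microscope at 37°C and 5% CO2; staining with Hoechst33342, BioTracker Green Microtubule Cytoskeleton Dye, MitoTracker Red and Annexin V Alexa Fluor 680 had been done at seeding. The CellPathfinder machine-learning gating scheme split cells into Hoechst high-intensity objects or normal cells, normal cells into healthy, pyknosed or fragmented nuclei, and pyknosed cells into mitotic or apoptotic. The tubulin, mitochondrial-mass and membrane-permeability phenotypes are per cents of healthy-nucleus cells.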

[2] = test system: U2OS; assay: Incucyte cell viability with U2OS; details: human, 10 µM, compound concentration 10 uM; note: filed as whole numbers so only -1 and 0 and 1 occur
[3] = test system: HEK-293T; assay: Incucyte cell viability with HEK293T; details: human, 10 µM, compound concentration 10 uM; note: filed as whole numbers so only -1 and 0 and 1 occur
[4] = test system: Fibroblast; assay: Multiplex assay against human fibroblast; details: 10 µM, compound concentration 10 uM; summary of the method: as §1
[5] = 0 h, replicate number 2, timepoint 0 hours
[6] = 6 h, replicate number 1, timepoint 6 hours
[7] = 12 h, replicate number 1, timepoint 12 hours
[8] = 18 h, replicate number 1, timepoint 18 hours
[9] = 24 h, replicate number 1, timepoint 24 hours

## CN1CCN(C(=O)C(C)(C)c2ccc(C(=O)Nc3cn4cc(-c5ccncc5)ccc4n3)cc2)CC1 [T3-CLK]
[1]; 12 h, replicate 1
  Population Hoechst High Intensity Objects (%): 16% and 14% and 10%
  Population Membrane Permeable-Phenotype (%): 6% and 17%
  Population Normal (%): 83% and 85% and 89%
  Population Pyknosed Nuclei (%): 24% and 27%
[1]; 12 h, replicate 2
  Population Fragmented Nuclei (%): 4% and 3% and 6%
  Population Hoechst High Intensity Objects (%): 7% and 4%
  Population Membrane Permeable-Phenotype (%): 10% and 5%
  Population Mitotic Cells (%): 49% and 79% and 91%
  Population Normal (%): 92% and 95%
  Population Tubulin-Different-Phenotype (%): 89% and 85% and 39%
[1]; 24 h, replicate 1
  Population Fragmented Nuclei (%): 15% and 17% and 6%
  Population Hoechst High Intensity Objects (%): 18% and 17% and 6%
  Population Membrane Permeable-Phenotype (%): 9% and 11% and 13%
  Population Normal (%): 81% and 82% and 93%
  Population Tubulin-Different-Phenotype (%): 100% and 76% and 34%
[1]; 24 h, replicate 2
  Population Fragmented Nuclei (%): 4% and 7%
  Population Membrane Permeable-Phenotype (%): 14% and 16% and 8%
  Population Normal (%): 91% and 97% and 94%
  Population Tubulin-Different-Phenotype (%): 91% and 70% and 94%
[1]; 48 h, replicate 1
  Population Apoptotic (%): 92%
  Population Fragmented Nuclei (%): 19%
  Population Healthy Nuclei (%): 10%
  Population Hoechst High Intensity Objects (%): 18%
  Population Membrane Permeable-Phenotype (%): 0%
  Population Mitochondria Different-Phenotype (%): 94%
  Population Mitotic Cells (%): 7%
  Population Normal (%): 81%
  Population Pyknosed Nuclei (%): 70%
  Population Tubulin-Different-Phenotype (%): 77%
  Total Cell Count: 216
[1]; 48 h, replicate 2
  Population Apoptotic (%): 91%
  Population Fragmented Nuclei (%): 7%
  Population Healthy Nuclei (%): 17%
  Population Hoechst High Intensity Objects (%): 4%
  Population Membrane Permeable-Phenotype (%): 12%
  Population Mitochondria Different-Phenotype (%): 79%
  Population Mitotic Cells (%): 8%
  Population Normal (%): 95%
  Population Pyknosed Nuclei (%): 75%
  Population Tubulin-Different-Phenotype (%): 87%
  Total Cell Count: 142
[2]; [5]
  Growth Rate: 0
[2]; [6]
  Growth Rate: 1
[2]; [7]
  Growth Rate: 0
[2]; 12 h, replicate number 2, timepoint 12 hours
  Growth Rate: 1
[2]; [8]
  Growth Rate: 0
[2]; 18 h, replicate number 2, timepoint 18 hours
  Growth Rate: 1
[2]; [9]
  Growth Rate: 0
[2]; 24 h, replicate number 2, timepoint 24 hours
  Growth Rate: 1
[3]; [5]
  Growth Rate: 1
[3]; [6]
  Growth Rate: 0
[3]; [7]
  Growth Rate: 0
[3]; [8]
  Growth Rate: 0
[3]; [9]
  Growth Rate: 0
[4]; 12 h, replicate 1
  Population Apoptotic (%): 65% and 61% and 86%
  Population Fragmented Nuclei (%): 35% and 22%
  Population Healthy Nuclei (%): 48% and 50% and 64%
  Population Hoechst High Intensity Objects (%): 12% and 17%
  Population Mitochondria Different-Phenotype (%): 6%
  Population Mitotic Cells (%): 35% and 38% and 13%
  Population Normal (%): 87% and 82%
  Population Pyknosed Nuclei (%): 15% and 14% and 13%
  Total Cell Count: 145 and 330 and 306
[4]; 12 h, replicate 2
  Population Membrane Permeable-Phenotype (%): 31% and 20% and 21%
  Population Normal (%): 73% and 49% and 92%
  Population Pyknosed Nuclei (%): 6% and 9% and 11%
  Population Tubulin-Different-Phenotype (%): 44% and 60% and 94%
  Total Cell Count: 87 and 63 and 57
[4]; 24 h, replicate 1
  Population Apoptotic (%): 69% and 55% and 80%
  Population Fragmented Nuclei (%): 37% and 35% and 18%
  Population Healthy Nuclei (%): 48% and 45% and 67%
  Population Hoechst High Intensity Objects (%): 18% and 11% and 13%
  Population Mitotic Cells (%): 30% and 44% and 20%
  Population Normal (%): 81% and 88% and 86%
  Population Pyknosed Nuclei (%): 13% and 19%
  Total Cell Count: 335 and 161 and 296
[4]; 24 h, replicate 2
  Population Membrane Permeable-Phenotype (%): 33% and 17%
  Population Normal (%): 58% and 90% and 61%
  Population Pyknosed Nuclei (%): 9% and 11% and 6%
